According to the EternaBench riboswitch data:

Test system: MS2 coat protein
Test: apparent Kd, MS2 coat protein; higher = weaker binding; RNA-MaP array; FMN 200 µM where present
Outline: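 Binding was read on Illumina sequencing-chip clusters where stalled E. coli RNA polymerase had transcribed each design. A titration of SNAP-549-labelled MS2 coat protein began at 0.7 or 1.5 nM and doubled to 3 µM, once without ligand and once with constant ligand, in 100 mM Tris-HCl pH 7.5, 80 mM KCl, 4 mM MgCl2, BSA, DTT, yeast tRNA and Tween-20. The apparent Kd is the median of filtered per-cluster binding-curve fits, based on green signal normalised to red-channel RNA signal and control-cluster median Fmax.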

[1] = designed as: OFF switch for flavin mononucleotide, no ligand
[2] = ligand present: flavin mononucleotide, designed as: OFF switch for flavin mononucleotide
[3] = designed as: ON switch for flavin mononucleotide, no ligand
[4] = ligand present: flavin mononucleotide, designed as: ON switch for flavin mononucleotide

UGUGCCUCGAGAGGAUAUAUACAUGAGGAUCACCCAUGUAACGAGGUGGAAACACCUCGAAAUGUAUAGAAGGCUCGAGGCACA
apparent Kd [1]: 27.7 nM | apparent Kd [2]: 49.6 nM

UGUGCGUUGAUCUUCGAUCGGUGUACAUGAGGAUCACCCAUGUAGGAUAUUCAAAGACGCAGAUAGGAGAAGGACAUCGGAUUA
apparent Kd [1]: 19.2 nM | apparent Kd [2]: 17.2 nM

UGUGUGUCAGGAUAUCGCGCGCGCGCGGAAAUGUGUGUGUGUGAGAAGGGACAUGAGGAUCACCCAUGUGCGCG
apparent Kd [1]: 115 nM | apparent Kd [2]: 263 nM

UGUGUGUGGCAGGAUAUUCCGGUCGUUGGUCGGGAAGAAGGGUCUACAUGAGGAUCACCCAUGUGACCGGUUGA
apparent Kd [1]: 27 nM | apparent Kd [2]: 27.5 nM

UGUGUGUGGGCAGGAUAUGCAUGAAGAUGUAUGAUGUAGUGUGAUGUAACAUGAGGAUCACCCAUGUAGAAGGGCCGGUGUGUG
apparent Kd [1]: 116 nM | apparent Kd [2]: 139 nM

UGUGUGUGUGUGAGGAUAUCGGGCCCGAAAGGGCCCGAGAAGGCACAUGAGGAUCACCCAUGUAAGCGCGCGCG
apparent Kd [1]: 321 nM | apparent Kd [2]: 108 nM

UGUUGUAUUACAGGAUAUCUAGUAGUUUUAUUUAGAGAAGGGUAUUCACAUGAGGAUCACCCAUGUAUAUACGAGGAAGUUGUG
apparent Kd [3]: 38.9 nM | apparent Kd [4]: 40 nM

UGUUGUAUUACAGGAUAUCUAUGAUUAUUAUUUAGAGAAGGGUAUUCACAUGAGGAUCACCCAUGUAUAUACGAGGAAGUUGUG
apparent Kd [3]: 40.7 nM | apparent Kd [4]: 48.7 nM

UGUUGUAUUACAGGAUAUCUAUUAUGUUUAUUUAGAGAAGGGUAUUCACAUGAGGAUCACCCAUGUAUAUACGAGGAAGUUGUG
apparent Kd [3]: 54.8 nM | apparent Kd [4]: 56.2 nM

UGUUGUUCAGGAUAUGAUGUAUAAUACAUGAGGAUCACCCAUGUAGAUCCUGAAUUAACGUCAGAAGGGAAUGUUG
apparent Kd [1]: 15.1 nM | apparent Kd [2]: 17 nM

UGUUGUUCAGGAUAUGGUGUGUUCUACAUGAGGAUCACCCAUGUGGGUCCUGGUUUGGCGUCAGAAGGGAAUGUUG
apparent Kd [1]: 750 nM | apparent Kd [2]: 746 nM

UGUUUUUAUGUAAGGAUAUGGGUUUGGUUGCGGGCUUAGAAGGUACAUGAGGAUCACCCAUGUAUUUUGUGCAU
apparent Kd [1]: 31.6 nM | apparent Kd [2]: 35.5 nM

UUAAAGGCAGGAUAUACAUUUUUUUUAUUAUCCUCAUUAUUACAUGAGGAUCACCCAUGUAGAAGGGCCAAAUU
apparent Kd [1]: 81.7 nM | apparent Kd [2]: 54.1 nM

UUAAAUCAUGUAGGAUAUGCAUGGCGAAGCUACGCAGAAGGACAUGAGGAUCACCCAUGUGCUAGCGACAGAGUACUGUUGCAA
apparent Kd [1]: 62.7 nM | apparent Kd [2]: 363 nM

UUAAAUCAUGUAGGAUAUGCAUGGCGAAGCUACGCAGAAGGACAUGAGGAUCACCCAUGUGCUAGCGACUGAGUACAGUUGCAA
apparent Kd [1]: 56.4 nM | apparent Kd [2]: 325 nM

UUAAAUCAUGUAGGAUAUGCAUGGCGAAGCUACGCAGAAGGACAUGAGGAUCACCCAUGUGCUAGCGUCUGAGUACAGAUGCAA
apparent Kd [1]: 39.3 nM | apparent Kd [2]: 259 nM

UUAAAUCAUGUAGGAUAUGCAUGGCGAAGCUACGCAGAAGGACAUGAGGAUCACCCAUGUUAAAGCUACCGAGUACGGUGGCAA
apparent Kd [1]: 121 nM | apparent Kd [2]: 193 nM

UUAAAUCAUGUAGGAUAUGCAUGGCGAAGCUACGCAGAAGGACAUGAGGAUCACCCAUGUUAUAGCUACCCAGUACGGUGGCAA
apparent Kd [1]: 95.5 nM | apparent Kd [2]: 251 nM

UUAAAUCAUGUAGGAUAUGCAUGGCGAAGCUACGCAGAAGGACAUGAGGAUCACCCAUGUUCUAGCUACCGAGUUCGGUGGCAA
apparent Kd [1]: 20.2 nM | apparent Kd [2]: 83.8 nM

UUAAAUCAUGUAGGAUAUGCAUGGCGAAGCUACGCAGAAGGACAUGAGGAUCACCCAUGUUCUGGCGUCUGAGUACAGAUGCAA
apparent Kd [1]: 20.3 nM | apparent Kd [2]: 48.8 nM

UUAAAUCGAAACAUGAGGAUCACCCAUGUGUUGUGGUUAAUAUAGGAUAUGUGUAUACUUUUAUGACAGAAGGAUGAUAAUACU
apparent Kd [3]: 15.5 nM | apparent Kd [4]: 12.6 nM

UUAAUUAAAGUGAGGAUAUCUAGAGCCUCGGCUCUAGAGAAGGCACAUGAGGAUCACCCAUGUCUCAAUUAAUU
apparent Kd [1]: 15.7 nM | apparent Kd [2]: 26.8 nM

UUAAUUAACAAGAAGGCUAACAUGAGGAUCACCCAUGUUGUACAUGGAUAUAGAGGAUAUUGCUAAUAAUUAUUUAUCAUAAUU
apparent Kd [1]: 25.6 nM | apparent Kd [2]: 19 nM
